# Source: article PMC3529830 (Chemistry & biology, 2012)
# Key:
# [1] = 5 consecutive days of treatment; ref Demo et al., 2007; cited from earlier work
# P. berghei = P. berghei mouse model of malaria, parasitemia; format: in vivo, Plasmodium berghei in Balb/c mice; conditions: tolerated dose, I.V. daily for 3 consecutive days
# [2] = system: non-confluent human foreskin fibroblast (HFF) cells; assay: HFF cell toxicity assay; format: cell-based; conditions: read-out: EC50, host cell killing
# [3] = system: P. falciparum gametocytes; assay: P. falciparum gametocyte viability assay; format: cell-based, Plasmodium falciparum; conditions: 24 hr treatment
# [4] = molecular target: putative β5 subunit of P. falciparum proteasome (Plasmodium falciparum, UniProt Q8IJT1); assay: Proteasome activity in intact inhibitor-treated trophozoites by MV151 labeling; format: cell-based
# Procedure, shortened: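 P. falciparum culture at ~15% parasitemia; intact trophozoites exposed 1 hr to a range of inhibitor concentrations, then pelleted and washed 3× in fresh medium. Hypotonic lysis (50 mM Tris pH 7.4, 5 mM MgCl2, 1 mM DTT) on ice 1 hr. ≥2 μg lysate labeled with 2 μM MV151, 37°C 1 hr. Run on 12% SDS-PAGE, TAMRA fluorescence scan. Band intensity expressed as % of DMSO; curve fit to IC50; 3 independent experiments.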
# P. falciparum proteasome = assay: Recovery of P. falciparum proteasome activity after inhibitor washout; format: cell-based, Plasmodium falciparum
# P. falciparum [5] = assay: P. falciparum replication assay; format: cell-based; conditions: Plasmodium falciparum, read-out: EC50, parasite replication
# [6] = Host toxicity in P. berghei infected mice during treatment; conditions: daily I.V. doses, scruffy coat, significant weight loss
# NIH3T3 cells = conditions: 1 μM; ref Czesny et al., 2009; cited from earlier work
# P. falciparum [7] = conditions: 1 μM; ref Czesny et al., 2009; cited from earlier work
# A549 cells = conditions: 1 μM; ref Czesny et al., 2009; cited from earlier work
# [8] = rat P. berghei model; ref Gantt et al., 1998; cited from earlier work
smiles,measurement,setting,value
"CC(C)C[C@H](NC(=O)[C@H](CCc1ccccc1)NC(=O)CN1CCOCC1)C(=O)N[C@@H](Cc1ccccc1)C(=O)N[C@@H](CC(C)C)C(=O)[C@@]1(C)CO1 [carfilzomib, Carfilzomib]",maximum tolerable dose,[1],2 mg/kg
same,effect on parasite burden,P. berghei,only a very minor effect on parasite burden at day 3
same,EC50,[2],492 nM
same,activity against gametocytes,[3],effective towards gametocytes
same,IC50,[4],25 nM
same,inhibitor exposure necessary to prevent recovery of proteasome activity,"P. falciparum proteasome; 100 nM dose, activity determined 10 hr after washout",at least 6 hr
same,recovery of proteasome activity after washout,"P. falciparum proteasome; 1 μM, 1 hr treatment, 47 hrs after compound washout",substantial recovery of proteasome activity
same,time to recovery of proteasome activity after inhibitor removal,"P. falciparum proteasome; 1 hr treatment of trophozoites, washout, depending on the dose",≤ 24 h
same,EC50,P. falciparum [5],28.8 nM
same,dose at which mice started to develop signs of compound toxicity,[6],1 mg/kg
CC[C@H](C)[C@H](NC(=O)[C@H]([C@@H](C)CC)N(C)C(C)=O)C(=O)N[C@H](C(=O)N[C@@H](CC(C)C)C(=O)[C@@]1(C)CO1)[C@@H](C)O [epoxomicin],decrease in viability,NIH3T3 cells,20%
same,effect on P. falciparum replication,P. falciparum [7],completely blocking
same,decrease in viability,A549 cells,20%
"CC(=O)N[C@@H](CSC(=O)[C@]1([C@@H](O)C(C)C)NC(=O)[C@H](C)[C@@H]1O)C(=O)O [lactacystin, Lactacystin]",host toxicity,[8],significant host toxicity
